CSN deneddyl inh = blocks human CSN-mediated cullin deneddylation; Q92905; 360,000 compounds, 0.38% hits; AID 651999; inhibition, % at 12.5 µM; Purified CSN, SCF-Nedd8-OG deneddylation, fluorescence polarization;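 active means pattern-corrected inhibition above about 35%, with an unprinted fluorescence ratio check between 0.5 and 1.5, limit read from the data, passing the limit was not always enough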
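Assay system: Purified human Csn5 enzyme expressed in HEK293T cells | Amount: Enzyme 0.24 nM | Measured by: Fluorescence polarization readout | Medium: Tris/NaCl/DTT buffer, pH 7.5 | Compound dosing: One concentration, 12.5 µM, 0.25% DMSO | Times: 90 min incubation of compound, enzyme and substrate at room temperature | Control set: no-enzyme wells high, enzyme-with-substrate wells low | Read-out: % inhibition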
HNF4A DNA FP = change in binding of human HNF4 alpha to DNA; P41235; HNF4a-FITC DNA binding, fluorescence polarization, 1 h; activity change, % at 10 µM; 360,000 compounds, 0.3% hits; in the data active means activity change above about 30%, passing the limit was not always enough
NR1D1 modulator = Rev-erb alpha (human) modulation. P20393. Rev-erbα–FITC-DNA binding, fluorescence polarization, 90 min. activity, % at 10 µM. 370,000 compounds, 0.79% hits;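 active means activity above about 14%, limit read from the data; passing the limit was not always enough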
Target sequence (P20393 whole entry, looked up): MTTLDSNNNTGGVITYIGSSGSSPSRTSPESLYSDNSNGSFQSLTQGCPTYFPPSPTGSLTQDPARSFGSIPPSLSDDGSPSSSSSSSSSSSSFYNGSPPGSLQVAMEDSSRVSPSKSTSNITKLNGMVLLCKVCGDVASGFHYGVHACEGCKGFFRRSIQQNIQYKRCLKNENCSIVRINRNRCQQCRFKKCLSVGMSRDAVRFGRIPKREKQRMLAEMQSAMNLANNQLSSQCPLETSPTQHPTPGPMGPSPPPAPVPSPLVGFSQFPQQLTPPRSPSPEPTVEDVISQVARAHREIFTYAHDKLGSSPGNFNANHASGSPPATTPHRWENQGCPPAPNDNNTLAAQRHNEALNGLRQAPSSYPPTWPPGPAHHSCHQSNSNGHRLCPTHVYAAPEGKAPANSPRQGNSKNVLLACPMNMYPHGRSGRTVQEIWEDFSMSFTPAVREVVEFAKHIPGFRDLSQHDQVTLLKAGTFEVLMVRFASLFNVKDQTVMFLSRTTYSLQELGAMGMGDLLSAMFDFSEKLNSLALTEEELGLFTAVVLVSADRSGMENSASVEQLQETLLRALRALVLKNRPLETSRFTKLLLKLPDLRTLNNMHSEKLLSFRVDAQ
aDG glyco act = increases alpha dystroglycan glycosylation | activation, % at 10 µM | 360,000 compounds, 0.22% hits | Pro5-aDG cells, alpha-DG glycosylation AlphaScreen (IIH6); 0% Pro5, 100% B10-LARGE cell signal | AID 624168;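 active means activation of at least 8% versus controls, or a plate z-score of at least 8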;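 further: Pro5 are CHO cells carrying HIG-tagged alpha-DG that lacks glycosylation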
Numbers stand for hits; 0 = inactive; - = not tested or not shown. Most compounds without a hit are left out; they make up all but 1.5% or so of the library.

SMILES | CSN deneddyl inh | HNF4A DNA FP | NR1D1 modulator | aDG glyco act
CCCCCCCCNC(=O)C1CSCCS(=O)(=O)N1Cc1ccc(OC)cc1 (stereo not drawn) | - | - | 0 | -
Nc1c(C(=O)NCc2ccco2)c2nc3ccccc3nc2n1CCc1ccc(F)cc1 | 43 | 0 | 0 | 0
Cc1nc2c(nc1C)C(=O)c1ccccc1C2=O | 0 | 0 | 0 | 14.3
CCc1ccc2c(CN3CCC(C(=O)OC)CC3)cc(=O)oc2c1 | 0 | 83.7 | 0 | 0
COc1ccccc1CNC(=O)CCS(=O)(=O)c1ccc2c(c1)CCN2C(C)=O | 0 | 0 | 0 | 5.3
O[C@H](CNC[C@@H](O)[C@H]1CCc2cc(F)ccc2O1)[C@@H]1CCc2cc(F)ccc2O1 | - | - | 0 | -
CCn1c(O)c(/C=N/N=C/c2ccc(OC)cc2)c2cc(C3=NNC(=O)CC3)ccc21 | 89.4 | 95.1 | 0 | 0
CN1CCc2c(sc3c2C(=O)NC(c2cn(Cc4ccccc4)c4ccccc24)N3)C1 (stereo not drawn) | 0 | 52.4 | 0 | 0
CCN(CC)CCCNC1=C(Cl)C(=O)c2ccccc2C1=O | 0 | 0 | 0 | 9.2
O=S(=O)(c1ccc(Br)s1)N1CCN(c2ccccc2)CC1 | 0 | 32 | 0 | 0
COc1ccc(S(=O)(=O)N(C(=O)c2ccco2)c2cc3sc(=O)oc3c3ccccc23)cc1 | 0 | 0 | 0 | 7.6
CCOC(=O)c1c(CC(C)C)csc1/N=C/C1C(=O)CC(C)(C)CC1=O | 36 | 0 | 0 | 0
CC(C)CN1C(=O)[C@]2(CC(=O)N(C)C2c2ccccc2)c2cc(-n3cc(C4=CCCCC4)nn3)ccc21 (stereo partly drawn) | - | - | 0 | -
Cc1ccc(S(=O)(=O)N2CCOCC2)cc1C(=O)OCC(=O)NC1CC1 | 60 | 0 | 0 | 0
O=C(Nc1cccc(-c2nnc(-c3ccccc3)o2)c1)c1ccco1 | 0 | 0 | 0 | 0
CCc1ccc(-c2cc(C)no2)cc1S(=O)(=O)N1CCN(c2cc(C)ccc2C)CC1 | 0 | 0 | 0 | 0
CCOC(=O)c1cc2c(=Cc3ccc(N(C)C)cc3)c3ccccc3n2[n+]1C | 0 | 57 | 0 | 0
O=C(NCc1n[nH]c(=S)n1-c1ccc(F)cc1)c1ccc(S(=O)(=O)N2CCOCC2)cc1 | 0 | 32 | 0 | 0
Cc1cc(=O)oc2cc(OCC(=O)N/N=C/c3ccccc3O)ccc12 | 105.9 | 0 | 0 | 0
O=c1c2ccccc2n(Cc2ccco2)n1[C@@H](Cc1ccccc1)Cn1cc(-c2ccc(-c3ccccc3)cc2)nn1 | - | - | 0 | -
Cc1cccc(OCC(C)CN2CCC(C(O)(c3ccccc3)c3ccccc3)CC2)c1 (stereo not drawn) | - | - | 0 | -
CCOC(=O)Cn1nc(-c2ccc(Cl)cc2)cc1N | 48.5 | 0 | 0 | 0
O=C(C1CCN(c2cncnc2)CC1)N1CCCC1 | - | - | 0 | -
Cn1nc(-c2ccc(C(=O)Nc3ccc(F)cc3)cc2)c2ccccc2c1=O | 44 | 0 | - | 0
Cc1cc(-c2cc(C)c(N)cc2C)c(C)cc1N | 0 | 0 | 0 | 0
SMILES | CSN deneddyl inh | HNF4A DNA FP | NR1D1 modulator | aDG glyco act
COC(=O)[C@H]1[C@H]2C[C@@H]3c4[nH]c5cc(OC)ccc5c4CCN3C[C@H]2C[C@@H](OC(=O)/C=C/c2cc(OC)c(OC)c(OC)c2)[C@@H]1OC | 0 | 0 | 0 | 0
CC(=O)N1CCc2cc(N=NC3=C(O)CCCC3=O)ccc21 | 0 | 43 | 0 | 0
CCCCCN(C(=O)CN1CCC(Cc2ccccc2)CC1)c1c(N)n(CCCC)c(=O)[nH]c1=O | 0 | 36.6 | 0 | 0
COC(=O)[C@@H]1[C@H](O[Si](C)(C)C(C)(C)C)C2OC2C[C@H]1S(=O)(=O)c1ccccc1 (stereo partly drawn) | - | - | 0 | -
Cc1cc2nc3ccc(=[N+](C)C)cc-3sc2cc1N | 0 | 0 | 0 | 36
Cc1ccc2nsnc2c1NC(=O)CCl | 0 | 0 | 0 | 0
Cc1cccc(-n2c(SCN3C(=O)c4ccccc4C3=O)nc3ccccc3c2=O)c1 | - | - | 0 | -
C#CCOCCOCCOCCNc1nc(N2CCN(C(=O)C([C@@H](C)O)n3cc([C@@H](N)CCCCN)nn3)CC2)nc(N2CCN(C(=O)[C@H](CO)n3cc([C@@H](N)C(C)C)nn3)CC2)n1 (stereo partly drawn) | 0 | 78 | 0 | 0
COc1ccc(C(=O)/C=C/c2cn(CC(O)CN3CCN(C)CC3)c3ccccc23)cc1OC (stereo not drawn) | 55 | 48 | 0 | 0
Cc1nc(CS(=O)c2ccc(Cl)cc2)cc(NCc2ccc(Cl)cc2Cl)n1 (stereo not drawn) | 52 | 0 | 0 | 0
C[C@@H]1CN([C@H](C)CO)C(=O)c2cc(NC(=O)Nc3ccccc3)ccc2O[C@@H](C)CCCCO[C@H]1CN(C)S(=O)(=O)c1ccc(F)cc1 | - | - | 0 | -
CCOC(=O)CC[C@H]1CC[C@]2(CCCN(C(=O)c3ccco3)C2)O1 | - | - | 0 | -
COc1ccc(CN(C)C(C#Cc2ccccc2)Cc2ccccc2)c(OC)c1 (stereo not drawn) | - | - | 0 | -
N=c1c2c(ccn1CCCCc1ccccc1)Oc1ccc3ccccc3c1C2c1ccccc1 (stereo not drawn) | - | - | 0 | -
COc1ccc(C(=O)c2sc3nc(-c4ccc(OC)cc4)ccc3c2N)cc1 | 0 | 0 | 0 | 0
COc1cc(-c2onc3ccc(Br)cc23)cc(OC)c1OC | 0 | 43.0 | 0 | 0
O=c1cc(-c2ccco2)oc2c1ccc1ccccc12 | 39.4 | 0 | 0 | 0
CS(=O)(=O)N[C@@H]1C[C@@H]2O[C@@H](CO)CC[C@@H]2O[C@@H]1CCc1ccc(-c2ccccc2F)cc1 | - | - | 0 | -
O=C1C(Cl)=C(NCc2cccnc2)C(=O)c2ccccc21 | 0 | 0 | 0 | 2.9
O=C(COC(=O)/C=C/c1ccc([N+](=O)[O-])cc1)Nc1ccc(F)cc1 | 42 | 0 | 0 | 0
CCOc1ccc(C(=O)Nc2ccc(N3CCN(C(=O)c4ccco4)CC3)cc2)cc1Br | 44.4 | 0 | 0 | 0
Cc1ccc(OCc2ccc(C(=O)N3CCCC3)o2)cc1C | 0 | 0 | 0 | 0
CSc1nc2ccc3nc(NC(=O)c4ccc(Cl)s4)sc3c2s1 | 0 | 0 | - | 0
Cc1nc(C)c(C(=O)NCc2ccc(Cl)cc2)o1 | 0 | 0 | 0 | 0
Fc1cccc(CCN2CCNC[C@@H]2Cc2ccccc2)c1 | 38.2 | 0 | 0 | 0
Oc1ccc2ccccc2c1 | - | - | 0 | -
O=c1c(/C=C(\O)c2ccccc2)nc2ccccc2n1-c1ccccc1 | 0 | 45.7 | 0 | 0
O=[N+]([O-])c1ccc(-c2cn(-c3ccc(Cl)cc3)cn2)cc1 | 0 | 40 | 0 | 0
CCN(CC)C(=O)CC[C@H]1CC[C@]2(CCCN(S(=O)(=O)c3ccccc3)C2)O1 | - | - | 0 | -
CCN=C1SC(C(=O)Nc2ccc(Cl)c(Cl)c2)CC(=O)N1CC (stereo not drawn) | 79.1 | 0 | 0 | 0

From PubChem
